According to ChEMBL document CHEMBL1145462, “In vivo pharmacodynamic activity of the glycopeptide dalbavancin” (Antimicrob Agents Chemother, 2007):
Values after ≈ are worked out from the molar mass of the structure shown.

Key:
[1] = Half life in bacterial pathogen-infected neutropenic Swiss ICR mouse thigh infection model at 10 mg/kg, ip; assay type: ADME, organism-based; design: dose 10 mg/kg, route intraperitoneal; conditions: in vivo
Procedure, shortened: (§1)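 Thigh-infected neutropenic mice received single intraperitoneal doses (2.5, 5, 10, 20, 40, 80 mg/kg; 0.2 ml/dose). Blood was drawn by retroorbital aspiration from groups of three mice at 0.5, 1, 2, 4, 6, 24, 48, 72 and 96 h. Plasma levels were measured by microbiologic assay with Bacillus subtilis (detection limit 0.10 mg/liter). Noncompartmental analysis was used: half-life by linear least-squares regression, AUC by trapezoidal rule.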

Staphylococcus aureus [2] = experiment: AUC/MBC ratio of Staphylococcus aureus ATCC 25923 infected neutropenic mouse thigh infection model at 42.7 mg/kg, ip administered every 24 hrs by static effect experiment; assay type: functional; conditions: route intraperitoneal
Staphylococcus aureus [3] = experiment: AUC/MBC ratio of Staphylococcus aureus ATCC 25923 infected neutropenic mouse thigh infection model at 60 mg/kg, ip administered every 24 hrs by 2-log killing experiment; assay type: functional; conditions: route intraperitoneal
Streptococcus pneumoniae [4] = experiment: AUC/MIC ratio of Streptococcus pneumoniae 1293 infected neutropenic mouse thigh infection model at 0.65 mg/kg, ip administered every 24 hrs by 2-log killing experiment; assay type: functional; conditions: route intraperitoneal
Streptococcus pneumoniae [5] = experiment: AUC/MIC ratio of Streptococcus pneumoniae 1199 infected neutropenic mouse thigh infection model at 0.72 mg/kg, ip administered every 72 hrs by static effect experiment; assay type: functional; conditions: route intraperitoneal
Streptococcus pneumoniae [6] = experiment: AUC/MIC ratio of Streptococcus pneumoniae 1325 infected neutropenic mouse thigh infection model at 0.83 mg/kg, ip administered every 72 hrs by static effect experiment; assay type: functional; conditions: route intraperitoneal
Streptococcus pneumoniae [7] = experiment: Antibacterial activity against Streptococcus pneumoniae 1293 by microdilution method; assay type: functional
Procedure, shortened: (§2)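 MIC and MBC were determined by CLSI broth microdilution, in duplicate on at least two occasions. Staphylococci were grown in Mueller-Hinton broth and agar; pneumococci were plated on sheep blood agar.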

Streptococcus pneumoniae [8] = experiment: AUC/MIC ratio of Streptococcus pneumoniae 1293 infected neutropenic mouse thigh infection model at 0.44 mg/kg, ip administered every 24 hrs by static effect experiment; assay type: functional; conditions: route intraperitoneal
Staphylococcus aureus [9] = experiment: AUC/MBC ratio of Staphylococcus aureus Smith infected neutropenic mouse thigh infection model at 59 mg/kg, ip administered every 72 hrs by static effect experiment; assay type: functional; conditions: route intraperitoneal
Staphylococcus aureus [10] = experiment: AUC/MBC ratio of Staphylococcus aureus 33591 infected neutropenic mouse thigh infection model at 33.5 mg/kg, ip administered every 24 hrs by 2-log killing experiment; assay type: functional; conditions: route intraperitoneal
Streptococcus pneumoniae [11] = experiment: Bactericidal activity against penicillin-susceptible Streptococcus pneumoniae ATCC 10813 infected neutropenic Swiss ICR mouse thigh infection model assessed as drug level causing 1-log reduction of bacterial count at 0.71 mg/kg, ip dosed every 72 hrs; assay type: functional; conditions: route intraperitoneal
Procedure, shortened: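 Neutropenic mice (cyclophosphamide ip 150 mg/kg day −4, 100 mg/kg day −1, then every 48 h) received 0.1 ml log-phase inoculum per thigh under halothane. Intraperitoneal dalbavancin started 2 h later and was given for 6 days at q12h, q24h, q36h or q72h, two mice per regimen. Thigh CFU were counted at 144 h. Endpoint doses relative to start-of-therapy counts came from Hill-model nonlinear regression and are expressed per 24 h.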

Streptococcus pneumoniae [12] = experiment: AUC/MIC ratio of Streptococcus pneumoniae 1325 infected neutropenic mouse thigh infection model at 0.99 mg/kg, ip administered every 72 hrs by 1-log killing experiment; assay type: functional; conditions: route intraperitoneal
Streptococcus pneumoniae [13] = experiment: Antibacterial activity against Streptococcus pneumoniae ATCC 10813 by microdilution method; assay type: functional; procedure, shortened: as §2
Staphylococcus aureus [14] = experiment: AUC/MIC ratio of Staphylococcus aureus ATCC 25923 infected neutropenic mouse thigh infection model at 51.2 mg/kg, ip administered every 24 hrs by 1-log killing experiment; assay type: functional; conditions: route intraperitoneal
Staphylococcus aureus [15] = experiment: AUC/MIC ratio of Staphylococcus aureus 307109 infected neutropenic mouse thigh infection model at 37 mg/kg, ip administered every 72 hrs by 2-log killing experiment; assay type: functional; conditions: route intraperitoneal
[16] = AUC in bacterial pathogen-infected neutropenic Swiss ICR mouse thigh infection model at 5 mg/kg, ip; assay type: ADME, organism-based; design: dose 5 mg/kg, route intraperitoneal; conditions: in vivo; procedure, shortened: as §1
Streptococcus pneumoniae [17] = experiment: AUC/MIC ratio of Streptococcus pneumoniae 1199 infected neutropenic mouse thigh infection model at 0.40 mg/kg, ip administered every 24 hrs by static effect experiment; assay type: functional; conditions: dose 0.4 mg/kg; route intraperitoneal
Staphylococcus aureus [18] = experiment: AUC/MBC ratio of Staphylococcus aureus 33591 infected neutropenic mouse thigh infection model at 93 mg/kg, ip administered every 72 hrs by 1-log killing experiment; assay type: functional; conditions: route intraperitoneal
Streptococcus pneumoniae [19] = experiment: AUC/MIC ratio of Streptococcus pneumoniae ATCC 10813 infected neutropenic mouse thigh infection model at 0.71 mg/kg, ip administered every 72 hrs by static effect experiment; assay type: functional; conditions: route intraperitoneal
Staphylococcus aureus [20] = experiment: AUC/MBC ratio of Staphylococcus aureus 33591 infected neutropenic mouse thigh infection model at 74 mg/kg, ip administered every 72 hrs by static effect experiment; assay type: functional; conditions: route intraperitoneal
Staphylococcus aureus [21] = experiment: AUC/MIC ratio of Staphylococcus aureus 307109 infected neutropenic mouse thigh infection model at 31 mg/kg, ip administered every 72 hrs by static effect experiment; assay type: functional; conditions: route intraperitoneal
Staphylococcus aureus [22] = experiment: AUC/MIC ratio of Staphylococcus aureus 33591 infected neutropenic mouse thigh infection model at 93 mg/kg, ip administered every 72 hrs by 1-log killing experiment; assay type: functional; conditions: route intraperitoneal
Staphylococcus aureus [23] = experiment: AUC/MIC ratio of methicillin-resistant Staphylococcus aureus infected neutropenic mouse thigh infection model at 85 mg/kg, ip administered every 72 hrs by 2-log killing experiment; assay type: functional; conditions: route intraperitoneal
Staphylococcus aureus [24] = experiment: AUC/MBC ratio of Staphylococcus aureus 33591 infected neutropenic mouse thigh infection model at 27.7 mg/kg, ip administered every 24 hrs by 1-log killing experiment; assay type: functional; conditions: route intraperitoneal
Staphylococcus aureus [25] = experiment: AUC/MIC ratio of Staphylococcus aureus Smith infected neutropenic mouse thigh infection model at 50.7 mg/kg, ip administered every 24 hrs by 1-log killing experiment; assay type: functional; conditions: route intraperitoneal
Streptococcus pneumoniae [26] = experiment: Antibacterial activity against Streptococcus pneumoniae 1329 by microdilution method; assay type: functional; procedure, shortened: as §2
Staphylococcus aureus [27] = experiment: AUC/MBC ratio of methicillin-resistant Staphylococcus aureus infected neutropenic mouse thigh infection model at 37.7 mg/kg, ip administered every 24 hrs by static effect experiment; assay type: functional; conditions: route intraperitoneal
Staphylococcus aureus [28] = experiment: AUC/MIC ratio of Staphylococcus aureus 307109 infected neutropenic mouse thigh infection model at 34 mg/kg, ip administered every 72 hrs by 1-log killing experiment; assay type: functional; conditions: route intraperitoneal
Staphylococcus aureus [29] = experiment: Antibacterial activity against methicillin-resistant Staphylococcus aureus in presence of 95% mouse serum; assay type: functional
Procedure, shortened: (§3)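 MIC determined in broth, heat-treated (100°C, 30 min) 95% mouse serum, and 95% mouse serum ultrafiltrate, using arithmetic dilutions of 0.02 mg/liter per tube. Protein binding estimated as (MIC in 95% serum − MIC in ultrafiltrate)/MIC in 95% serum.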

Staphylococcus aureus [30] = experiment: AUC/MIC ratio of Staphylococcus aureus 33591 infected neutropenic mouse thigh infection model at 114 mg/kg, ip administered every 72 hrs by 2-log killing experiment; assay type: functional; conditions: route intraperitoneal
Staphylococcus aureus [31] = experiment: Antibacterial activity against Staphylococcus aureus ATCC 25923 in presence of 95% mouse serum; assay type: functional; procedure, shortened: as §3
Staphylococcus aureus [32] = experiment: AUC/MIC ratio of Staphylococcus aureus 31005 infected neutropenic mouse thigh infection model at 67.7 mg/kg, ip administered every 72 hrs by static effect experiment; assay type: functional; conditions: route intraperitoneal

`CN[C@H]1C(=O)N[C@@H]2Cc3ccc(cc3)Oc3cc4cc(c3O[C@@H]3O[C@H](C(=O)O)[C@@H](O)[C@H](O)[C@H]3NC(=O)CCCCCCCCC(C)C)Oc3ccc(cc3Cl)[C@@H](O)[C@@H]3NC(=O)[C@H](NC(=O)[C@@H]4NC(=O)[C@@H](NC2=O)c2cc(cc(O)c2Cl)Oc2cc1ccc2O)c1ccc(O)c(c1)-c1c(O[C@H]2O[C@H](CO)[C@@H](O)[C@H](O)[C@@H]2O)cc(O)cc1[C@@H](C(=O)NCCCN(C)C)NC3=O` [DALBAVANCIN] gave a half-life [1] of 12.5 h, a Ratio (Staphylococcus aureus [2]) of 52 and a Ratio (Staphylococcus aureus [3]) of 69.3. The RatioAUC/MIC (Streptococcus pneumoniae [4]) was 25.9, the RatioAUC/MIC (Streptococcus pneumoniae [5]) was 10.3 and the RatioAUC/MIC (Streptococcus pneumoniae [6]) was 6. The MBC (Streptococcus pneumoniae [7]) was 0.004 µg/mL (≈ 2.2 nM), the MIC (Streptococcus pneumoniae [7]) was 0.004 µg/mL (≈ 2.2 nM) and the RatioAUC/MIC (Streptococcus pneumoniae [8]) was 17.4. For the same compound, the Ratio (Staphylococcus aureus [9]) was 46.1, the Ratio (Staphylococcus aureus [10]) was 74.3 and the Activity (Streptococcus pneumoniae [11]) was 0.77. The RatioAUC/MIC (Streptococcus pneumoniae [12]) was 8.8, the MBC (Streptococcus pneumoniae [13]) was 0.03 µg/mL (≈ 16.5 nM) and the MIC (Streptococcus pneumoniae [13]) was 0.03 µg/mL (≈ 16.5 nM). It also gave a RatioAUC/MIC (Staphylococcus aureus [14]) of 250, a RatioAUC/MIC (Staphylococcus aureus [15]) of 121 and an AUC [16] of 285 µg·h/mL. For the same compound, the RatioAUC/MIC (Streptococcus pneumoniae [17]) was 16, the Ratio (Staphylococcus aureus [18]) was 76.6 and the RatioAUC/MIC (Streptococcus pneumoniae [19]) was 1.4. It also gave a Ratio (Staphylococcus aureus [20]) of 59, a RatioAUC/MIC (Staphylococcus aureus [21]) of 94 and a RatioAUC/MIC (Staphylococcus aureus [22]) of 160. For the same compound, the RatioAUC/MIC (Staphylococcus aureus [23]) was 292, the Ratio (Staphylococcus aureus [24]) was 58.3 and the RatioAUC/MIC (Staphylococcus aureus [25]) was 248. The MBC (Streptococcus pneumoniae [26]) was 0.008 µg/mL (≈ 4.4 nM), the MIC (Streptococcus pneumoniae [26]) was 0.008 µg/mL (≈ 4.4 nM) and the Ratio (Staphylococcus aureus [27]) was 93. For the same compound, the RatioAUC/MIC (Staphylococcus aureus [28]) was 108, the MIC (Staphylococcus aureus [29]) was 32 µg/mL and the RatioAUC/MIC (Staphylococcus aureus [30]) was 195. It also gave an MIC (Staphylococcus aureus [31]) of 32 µg/mL and a RatioAUC/MIC (Staphylococcus aureus [32]) of 223.
